In ChEMBL document CHEMBL2380243, “Design and synthesis of 2-N-substituted indazolone derivatives as non-carboxylic acid glycogen synthase activators” (Bioorg Med Chem Lett, 2013):

Assays:
[1] = molecular target: T1, Glycogen [starch] synthase, muscle (Homo sapiens) (UniProt P13807); assay: Activation of human recombinant muscle GYS1 expressed in insect sf9 cells using glycogen and UDP-glucose as substrates at 75 uM by spectrophotometry relative to control
T1 sequence (whole entry): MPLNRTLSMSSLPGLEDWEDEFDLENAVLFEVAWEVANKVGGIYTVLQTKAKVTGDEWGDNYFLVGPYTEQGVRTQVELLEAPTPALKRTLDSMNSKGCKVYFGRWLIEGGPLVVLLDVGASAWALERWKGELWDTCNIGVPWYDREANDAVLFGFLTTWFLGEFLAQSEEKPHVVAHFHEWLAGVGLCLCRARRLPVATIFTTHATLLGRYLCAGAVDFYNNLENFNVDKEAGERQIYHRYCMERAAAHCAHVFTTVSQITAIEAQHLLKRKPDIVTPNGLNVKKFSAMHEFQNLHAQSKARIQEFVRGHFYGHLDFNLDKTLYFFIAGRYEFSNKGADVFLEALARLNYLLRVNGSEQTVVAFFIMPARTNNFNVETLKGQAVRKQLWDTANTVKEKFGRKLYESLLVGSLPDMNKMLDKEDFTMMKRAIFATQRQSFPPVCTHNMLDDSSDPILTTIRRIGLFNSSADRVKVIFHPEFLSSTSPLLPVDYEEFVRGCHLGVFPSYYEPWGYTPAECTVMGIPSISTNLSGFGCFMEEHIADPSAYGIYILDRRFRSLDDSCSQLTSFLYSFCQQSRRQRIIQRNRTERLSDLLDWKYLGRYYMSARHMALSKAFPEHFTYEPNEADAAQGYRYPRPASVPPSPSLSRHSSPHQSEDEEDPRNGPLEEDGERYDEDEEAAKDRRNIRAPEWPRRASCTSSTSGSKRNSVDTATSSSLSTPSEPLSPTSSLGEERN
How it was run: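 Same coupled GYS1 assay (sf9-derived human muscle enzyme, PK/LDH coupling, NADH absorbance at 340 nm read every 3 min over 15 min, room temperature). Activation is expressed as fold increase over control at the highest concentration tested.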

[2] = molecular target: T2, Glycogen [starch] synthase, muscle (Homo sapiens, UniProt P13807); assay: Activation of human recombinant muscle GYS1 expressed in insect sf9 cells using glycogen and UDP-glucose as substrates by spectrophotometry
T2 sequence (P13807 whole entry): T1 sequence (whole entry)
How it was run: (§1)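 Recombinant human muscle GYS1 (partially purified from sf9 cells) is read in a pyruvate kinase/lactate dehydrogenase-coupled assay at room temperature. Compounds are diluted in 30 mM glycylglycine pH 7.3, 40 mM KCl, 20 mM MgCl2, 9.2% DMSO, ±20 mM glucose-6-phosphate. The substrate mix holds glycogen, UDP-glucose, PEP and NADH, all as solution concentrations. NADH loss is read at 340 nm every 3 min for 15 min. EC50 is half-maximal activation, SC200 is the concentration doubling activity, and dose-response runs are in triplicate.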

[3] = molecular target: T1, Glycogen [starch] synthase, muscle (Homo sapiens); assay: Activation of human recombinant muscle GYS1 expressed in insect sf9 cells using glycogen and UDP-glucose as substrates assessed as concentration required to 200% activation by spectrophotometry; how it was run: as §1
[4] = Cmax in C57 mouse at 10 mg/kg, po; type: ADME, organism-based; design: dose 10 mg/kg, route oral; conditions: in vivo
How it was run: (§2)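 C57 mice get a single oral dose of 10 mg/kg as an aqueous suspension in 0.1 M phosphate buffer, pH 7.4, containing 10% PEG 400 by volume. Plasma exposure is measured and reported as Cmax and AUC.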

[5] = AUC in C57 mouse at 10 mg/kg, po; type: ADME, organism-based; design: dose 10 mg/kg, route oral; conditions: plasma; how it was run: as §2
Mus musculus = assay: Drug metabolism in po dosed C57 mouse assessed as conversion to ortho-aminobenzoic acid in plasma; type: ADME, organism-based; conditions: in vivo

Molecule `COc1cc(F)c(F)cc1-c1ccc(OCc2cccc3c(=O)n(CC(=O)O)[nH]c23)cc1` has a fold change (FC) [1] of 3.2, an EC50 [2] of 200 nM and an Activity [3] of 0.06 µM.

In the case of `O=c1c2cccc(COc3ccc(-c4cc(F)c(F)cc4F)cc3)c2[nH]n1-c1cccnc1`, the fold change (FC) [1] is reported as 5.8, the EC50 [2] is reported as 4010 nM and the Activity [3] is reported as 2.75 µM.

Molecule `O=c1c2cccc(COc3ccc(-c4cc(F)c(F)cc4Cl)cc3)c2[nH]n1C[C@@H](O)CO` has a fold change (FC) [1] of 3.6, an EC50 [2] of 260 nM and an Activity [3] of 0.25 µM.

Work on `O=c1c2cccc(COc3ccc(-c4cc(F)c(F)cc4F)cc3)c2[nH]n1C[C@@H](O)CO` yielded a fold change (FC) [1] of 3.3, an EC50 [2] of 680 nM and an Activity [3] of 0.32 µM.

With `COc1cc(F)c(F)cc1-c1ccc(OCc2cccc3c(=O)n(-c4ccc(F)cc4)[nH]c23)cc1` the fold change (FC) [1] was 2.8, the EC50 [2] was 1370 nM and the Activity [3] was 2.01 µM.

`Cc1cc(F)c(F)cc1-c1ccc(OCc2cccc3c(=O)n(-c4ccc(F)cc4)[nH]c23)cc1` gave a fold change (FC) [1] of 2.5, an EC50 [2] of 1470 nM and an Activity [3] of 1.86 µM.

Work on `Cc1cc(F)c(F)cc1-c1ccc(OCc2cccc3c(=O)n(C)[nH]c23)cc1` yielded a fold change (FC) [1] of 3, an EC50 [2] of 240 nM and an Activity [3] of 0.13 µM.

For `O=C(O)[C@@H]1CCCN1C(=O)c1ccc(COc2ccc(-c3ccccc3)cc2)o1`, the fold change (FC) [1] was 5.8 and the EC50 [2] was 15100 nM.

For `COCCn1[nH]c2c(COc3ccc(-c4cc(F)c(F)cc4OC)cc3)cccc2c1=O`, the fold change (FC) [1] was 4.4, the EC50 [2] was 370 nM and the Activity [3] was 0.11 µM.

`O=C(O)Cn1[nH]c2c(COc3ccc(-c4cc(F)c(F)cc4F)cc3)cccc2c1=O` showed a fold change (FC) [1] of 3.6, an EC50 [2] of 1200 nM and an Activity [3] of 0.69 µM.

For `O=c1c2cccc(COc3ccc(-c4cc(F)c(F)cc4F)cc3)c2[nH]n1C[C@H](O)CO`, the fold change (FC) [1] was 3, the EC50 [2] was 580 nM and the Activity [3] was 0.41 µM.

Work on `O=c1c2cccc(COc3ccc(-c4cc(F)c(F)cc4F)cc3)c2[nH]n1CCO` yielded a Cmax [4] of 1350 ng/mL, a fold change (FC) [1] of 5.5 and an EC50 [2] of 770 nM. It also gave an Activity [3] of 0.22 µM and an AUC [5] of 3590 ng·h/mL.

In the case of `COc1cc(F)c(F)cc1-c1ccc(OCc2cccc(C(=O)N(C)CCO)c2)cc1`, the fold change (FC) [1] is reported as 7.3 and the EC50 [2] is reported as 4100 nM.

Molecule `COc1cc(F)c(F)cc1-c1ccc(OCc2cccc(C(=O)N(C)CC(=O)O)c2)cc1` has a fold change (FC) [1] of 6.8 and an EC50 [2] of 100 nM.

`COc1cc(F)c(F)cc1-c1ccc(OCc2cccc3c(=O)n(C)[nH]c23)cc1` showed a fold change (FC) [1] of 5.4, an EC50 [2] of 320 nM and an Activity [3] of 0.07 µM.

Molecule `COc1cc(F)c(F)cc1-c1ccc(OCc2cccc3c(=O)n(C[C@H](O)CO)[nH]c23)cc1` has a fold change (FC) [1] of 3.3, an EC50 [2] of 250 nM and an Activity [3] of 0.07 µM.

In the case of `O=c1o[nH]c2c(COc3ccc(-c4cc(F)c(F)cc4F)cc3)cccc12`, the fold change (FC) [1] is reported as 4, the EC50 [2] is reported as 1000 nM and the Drug metabolism (Mus musculus) is reported as “Active”. It also gave an Activity [3] of 0.41 µM.

For `COc1cc(F)c(F)cc1-c1ccc(OCc2cccc(C(=O)N(C)CC(O)CO)c2)cc1` (stereo unspecified), the fold change (FC) [1] was 6.6 and the EC50 [2] was 10300 nM.

In the case of `Cn1[nH]c2c(COc3ccc(-c4cc(F)c(F)cc4F)cc3)cccc2c1=O`, the Cmax [4] is reported as 254 ng/mL, the fold change (FC) [1] is reported as 6.8 and the EC50 [2] is reported as 1780 nM. The Activity [3] was 0.49 µM and the AUC [5] was 746 ng·h/mL.

In the case of `COCCn1[nH]c2c(COc3ccc(-c4cc(F)c(F)cc4F)cc3)cccc2c1=O`, the fold change (FC) [1] is reported as 3, the EC50 [2] is reported as 790 nM and the Activity [3] is reported as 0.52 µM.

In the case of `Cc1cc(F)c(F)cc1-c1ccc(OCc2cccc3c(=O)n(C[C@H](O)CO)[nH]c23)cc1`, the fold change (FC) [1] is reported as 3.3, the EC50 [2] is reported as 340 nM and the Activity [3] is reported as 0.11 µM.

With `Cc1cc(F)c(F)cc1-c1ccc(OCc2cccc3c(=O)n(CC(=O)O)[nH]c23)cc1` the fold change (FC) [1] was 3.7, the EC50 [2] was 420 nM and the Activity [3] was 0.33 µM.

Molecule `O=c1c2cccc(COc3ccc(-c4cc(F)c(F)cc4Cl)cc3)c2[nH]n1C[C@H](O)CO` has a fold change (FC) [1] of 3.5, an EC50 [2] of 300 nM and an Activity [3] of 0.16 µM.

For `COc1cc(F)c(F)cc1-c1ccc(OCc2cccc(C(=O)N3CCC[C@H]3C(=O)O)c2)cc1`, the fold change (FC) [1] was 5.4 and the EC50 [2] was 140 nM.

Work on `COc1cc(F)c(F)cc1-c1ccc(OCc2cccc3c(=O)n(C[C@@H](O)CO)[nH]c23)cc1` yielded a fold change (FC) [1] of 3.1, an EC50 [2] of 270 nM and an Activity [3] of 0.06 µM.

In the case of `O=c1c2cccc(COc3ccc(-c4cc(F)c(F)cc4Cl)cc3)c2[nH]n1-c1cccnc1`, the fold change (FC) [1] is reported as 6.1, the EC50 [2] is reported as 1860 nM and the Activity [3] is reported as 1.14 µM.

`Cc1cc(F)c(F)cc1-c1ccc(OCc2cccc3c(=O)n(C[C@@H](O)CO)[nH]c23)cc1` gave a fold change (FC) [1] of 3, an EC50 [2] of 230 nM and an Activity [3] of 0.1 µM.
